{"source": "ChEMBL document CHEMBL3616436", "about": "“Synthesis, cytotoxicity and antimicrobial activity of thiourea derivatives incorporating 3-(trifluoromethyl)phenyl moiety” (Eur J Med Chem, 2015)", "key": {"Yellow fever virus": {"system": "Yellow fever virus", "assay": "Antiviral activity against Yellow fever virus 17D infected in BHK cells assessed as protection against virus-induced cytopathogenicity after 3 to 4 days by MTT assay", "type": "functional, cell-based"}, "Candida parapsilosis": {"system": "Candida parapsilosis", "assay": "Antimicrobial activity against Candida parapsilosis ATCC 22019 after 24 hrs by twofold serial microdilution method", "type": "functional, organism-based"}, "[1]": {"system": "Human immunodeficiency virus 1", "assay": "Antiviral activity against HIV1 3B infected in human MT4 cells assessed as protection against virus-induced cytopathogenicity by MTT assay", "type": "functional, organism-based", "conditions": "Human immunodeficiency virus 1, 3B"}, "Poliovirus 1": {"system": "Poliovirus 1", "assay": "Antiviral activity against Poliovirus type 1 ATCC VR-1562 infected in African green monkey Vero 76 cells assessed as reduction of virus-plaque formation after 2 days by crystal violet staining", "type": "functional, organism-based", "conditions": "Enterovirus C, ATCC VR-1562, Vero, 48 h"}, "[2]": {"system": "Mycobacterium tuberculosis", "assay": "Antimycobacterial activity against drug-sensitive Mycobacterium tuberculosis Spec. 192", "type": "functional", "how_it_was_run": "(§1)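 Classical test-tube successive-dilution method in Youmans' modification of Proskauer and Beck liquid medium with 10% bovine serum. Inoculum came from 14-day cultures. DMSO stock was 10 mg/mL, diluted geometrically in medium. Tubes were incubated at 37 °C. Concentrations tested were 3.1, 6.2, 12.5, 25, 50 and 100 µg/ml. MIC is the minimum concentration inhibiting growth relative to compound-free tubes.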"}, "[3]": {"assay": "Cytotoxicity against human MT4 cells", "type": "cell-based"}, "Coxsackievirus B5": {"system": "Coxsackievirus B5", "assay": "Antiviral activity against Human coxsackievirus B5 ATCC VR-29 infected in African green monkey Vero 76 cells assessed as reduction of virus-plaque formation after 3 days by crystal violet staining", "type": "functional, organism-based", "conditions": "Enterovirus B, ATCC VR-29, Vero, 72 h", "how_it_was_run": "(§2)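 Plaque reduction: Vero-76 at 2x10^5 cells/well grown to confluent monolayers, infected 2 h at 50–100 PFU/well; after removing unadsorbed virus, overlay of D-MEM, 1% inactivated FBS, 0.75% methylcellulose with or without serial compound dilutions; 3 days at 37°C, fixed and stained with crystal violet in 50% ethanol, plaques counted; EC50 by linear regression.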"}, "[4]": {"system": "Vesicular stomatitis virus", "assay": "Antiviral activity against Vesicular stomatitis virus ATCC VR 1540 infected in African green monkey Vero 76 cells assessed as reduction of virus-plaque formation after 2 days by crystal violet staining", "type": "functional, organism-based", "conditions": "ATCC VR 1540, Vero, 48 h"}, "[5]": {"assay": "Antiviral activity against Bovine viral diarrhea virus 1-NADL ATCC VR-534 infected in MDBK cells assessed as protection against virus-induced cytopathogenicity after 3 to 4 days by MTT assay", "type": "functional, cell-based", "conditions": "Bovine viral diarrhea virus isolates and strains, ATCC VR-534, MDBK", "how_it_was_run": "(§3)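 Cells seeded in 96-well plates (BHK 5x10^4, MDBK 3x10^4 cells/well), grown overnight to confluence, infected at m.o.i. 0.01 (BHK for Reo-1, MDBK for BVDV); serial compound dilutions in maintenance medium with 0.5% inactivated FBS added after 1 h; viability by MTT after 3–4 days at 37°C; EC50 for 50% protection by linear regression.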"}, "[6]": {"system": "Mycobacterium tuberculosis", "assay": "Antimycobacterial activity against Mycobacterium tuberculosis H37Rv ATCC 25618", "type": "functional", "how_it_was_run": "as §1"}, "Candida albicans [7]": {"system": "Candida albicans", "assay": "Antimicrobial activity against Candida albicans ATCC 90028 after 24 hrs by twofold serial microdilution method", "type": "functional, organism-based"}, "[8]": {"assay": "Cytotoxicity against African green monkey Vero 76 cells assessed as cell viability after 48 to 96 hrs by crystal violet staining", "type": "cell-based", "conditions": "chlorocebus sabaeus"}, "Pseudomonas aeruginosa [9]": {"system": "Pseudomonas aeruginosa", "assay": "Antimicrobial activity against Pseudomonas aeruginosa ATCC 15442 after 18 hrs by twofold serial microdilution method", "type": "functional, organism-based"}, "[10]": {"system": "Bordetella bronchiseptica", "assay": "Antimicrobial activity against Bordetella bronchiseptica ATCC 4617 after 18 hrs by twofold serial microdilution method", "type": "functional, organism-based"}, "Escherichia coli [11]": {"system": "Escherichia coli", "assay": "Antimicrobial activity against Escherichia coli ATCC 10538 after 18 hrs by twofold serial microdilution method", "type": "functional, organism-based"}, "Candida albicans [12]": {"system": "Candida albicans", "assay": "Antimicrobial activity against Candida albicans ATCC 10231 after 24 hrs by twofold serial microdilution method", "type": "functional, organism-based"}, "Human alphaherpesvirus 1": {"system": "Human alphaherpesvirus 1", "assay": "Antiviral activity against Human herpesvirus 1 KOS ATCC VR-1493 infected in African green monkey Vero 76 cells assessed as reduction of virus-plaque formation after 3 days by crystal violet staining", "type": "functional, organism-based", "conditions": "Human alphaherpesvirus 1, KOS ATCC VR1493, Vero, 72 h", "how_it_was_run": "as §2"}, "Escherichia coli [13]": {"system": "Escherichia coli", "assay": "Antimicrobial activity against Escherichia coli NCTC 8196 after 18 hrs by twofold serial microdilution method", "type": "functional, organism-based"}, "Pseudomonas aeruginosa [14]": {"system": "Pseudomonas aeruginosa", "assay": "Antimicrobial activity against Pseudomonas aeruginosa NCTC 6749 after 18 hrs by twofold serial microdilution method", "type": "functional, organism-based"}, "[15]": {"assay": "Cytotoxicity against bovine MDBK cells assessed as cell viability after 48 to 96 hrs by MTT assay", "type": "cell-based, Bos taurus", "conditions": "cattle"}, "Escherichia coli [16]": {"system": "Escherichia coli", "assay": "Antimicrobial activity against Escherichia coli ATCC 25922 after 18 hrs by twofold serial microdilution method", "type": "functional, organism-based"}, "[17]": {"system": "Mammalian orthoreovirus 1", "assay": "Antiviral activity against Reovirus type-1 ATCC VR-214 infected in BHK cells assessed as protection against virus-induced cytopathogenicity after 3 to 4 days by MTT assay", "type": "functional, cell-based", "conditions": "Mammalian orthoreovirus 1, ATCC VR-214, BHK", "how_it_was_run": "as §3"}, "Vaccinia virus": {"system": "Vaccinia virus", "assay": "Antiviral activity against Human Vaccinia virus ATCC VR-1549 infected in African green monkey Vero 76 cells assessed as reduction of virus-plaque formation after 3 days by crystal violet staining", "type": "functional, organism-based", "conditions": "Orthopoxvirus vaccinia, ATCC VR-1549, Vero, 72 h"}, "Pseudomonas aeruginosa [18]": {"system": "Pseudomonas aeruginosa", "assay": "Antimicrobial activity against Pseudomonas aeruginosa ATCC 27863 after 18 hrs by twofold serial microdilution method", "type": "functional, organism-based"}, "[19]": {"assay": "Cytotoxicity against BHK cells assessed as cell viability after 48 to 96 hrs by MTT assay", "type": "cell-based, Mesocricetus auratus", "conditions": "hamster"}}, "note": "Active and inactive are the calls of the source. No cut-off for these calls is given here.", "data": [{"smiles": "FC(F)(F)c1cccc(NC(=S)NC2CCCCC2)c1", "values": [{"measurement": "EC50", "setting": "Yellow fever virus", "result": "> 14", "unit": "µM"}, {"measurement": "Activity", "setting": "Candida parapsilosis", "result": "inactive"}, {"measurement": "EC50", "setting": "[1]", "result": "> 45", "unit": "µM"}, {"measurement": "EC50", "setting": "Poliovirus 1", "result": "> 60", "unit": "µM"}, {"measurement": "MIC", "setting": "[2]", "result": "> 100", "unit": "µg/mL"}, {"measurement": "CC50", "setting": "[3]", "result": 45, "unit": "µM"}, {"measurement": "EC50", "setting": "Coxsackievirus B5", "result": "> 60", "unit": "µM"}, {"measurement": "EC50", "setting": "[4]", "result": "> 60", "unit": "µM"}, {"measurement": "EC50", "setting": "[5]", "result": "> 48", "unit": "µM"}, {"measurement": "MIC", "setting": "[6]", "result": "> 100", "unit": "µg/mL"}, {"measurement": "Activity", "setting": "Candida albicans [7]", "result": "inactive"}, {"measurement": "CC50", "setting": "[8]", "result": 60, "unit": "µM"}, {"measurement": "Activity", "setting": "Pseudomonas aeruginosa [9]", "result": "inactive"}, {"measurement": "Activity", "setting": "[10]", "result": "inactive"}, {"measurement": "Activity", "setting": "Escherichia coli [11]", "result": "inactive"}, {"measurement": "Activity", "setting": "Candida albicans [12]", "result": "inactive"}, {"measurement": "EC50", "setting": "Human alphaherpesvirus 1", "result": "> 60", "unit": "µM"}, {"measurement": "Activity", "setting": "Escherichia coli [13]", "result": "inactive"}, {"measurement": "Activity", "setting": "Pseudomonas aeruginosa [14]", "result": "inactive"}, {"measurement": "CC50", "setting": "[15]", "result": 48, "unit": "µM"}, {"measurement": "Activity", "setting": "Escherichia coli [16]", "result": "inactive"}, {"measurement": "EC50", "setting": "[17]", "result": "> 14", "unit": "µM"}, {"measurement": "EC50", "setting": "Vaccinia virus", "result": "> 60", "unit": "µM"}, {"measurement": "Activity", "setting": "Pseudomonas aeruginosa [18]", "result": "inactive"}, {"measurement": "CC50", "setting": "[19]", "result": 14, "unit": "µM"}]}]}
